Experiment [1] deals with HCT-116. Put plainly: Cytotoxicity against multidrug-resistant human HCT116 cells by thymidine incorporation assay. The experiment is classed as functional, cell-based. In outline: (§1)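 Cells (3000/well) were plated in IMDM (HCT-116), RPMI 1640 (HCT-15) or MEM (WS-1), each with L-glutamine, 10% FBS and 0.1% penicillin-streptomycin. Compounds in DMSO (1% in all wells) were added after about 6 h and left for 72 h, with 3H-thymidine pulsed for the last 16 h. Uptake was scintillation-counted against DMSO controls. IC50 came from four-concentration curves, three experiments in quadruplicate.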
On the technique in general: Dividing cells build labelled thymidine or BrdU into new DNA.

For experiment [2], the system named is HCT-15. Put plainly: Cytotoxicity against multidrug-resistant human HCT15 cells by thymidine incorporation assay. It counts as functional, cell-based. In outline:
as §1

Experiment [3] is described as follows: Cytotoxicity against human WS1 cells by thymidine incorporation assay. The experiment is classed as cell-based. In outline: as §1
Experiment [4] relates to HCT-116. Briefly: Cytotoxicity against multidrug-resistant human HCT116 cells at 1 uM by thymidine incorporation assay. The experiment is classed as functional. In outline: (§2)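 HCT-116 cells were grown in IMDM and HCT-15 in RPMI 1640, each with L-glutamine, 10% FBS and penicillin-streptomycin, at 3000 cells/well. Compound was applied at 1 µM in 1% DMSO for 72 h total, with 3H-thymidine added for the final 16 h. Percent growth inhibition versus DMSO controls was scintillation-counted, averaging three wells in each of three assays.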

For experiment [5], the system named is HCT-15. Put plainly: Cytotoxicity against multidrug-resistant human HCT15 cells at 1 uM by thymidine incorporation assay. It counts as functional. In outline:
as §2

The results in this text go back to ChEMBL document CHEMBL1140733, “Comprehensive study of sansalvamide A derivatives and their structure-activity relationships against drug-resistant colon cancer cell lines” (J Med Chem, 2008).

Peptide text beside a SMILES is read from it. Bounds are passed on as bounds.

The IC50 is the concentration at which inhibition is half-maximal. A lower IC50 goes with higher potency. Take `Nc1ccn([C@@H]2O[C@H](CO)[C@@H](O)C2(F)F)c(=O)n1` [GEMCITABINE]: the half-inhibitory concentration (IC50) with HCT-116 [1] was 14300 nM; in the experiment on HCT-15 [2] it was 11.8 µM; in experiment [3], 200 µM.

The inhibition is the share of the control response that was lost under treatment. For the molecule `CC(C)C[C@@H]1NC(=O)[C@H](CC(C)C)NC(=O)[C@H](Cc2ccccc2)N(C)C(=O)[C@H](CC(C)C)NC(=O)[C@H](C(C)C)NC1=O` (HELM PEPTIDE1{[meF].L.L.V.L}$PEPTIDE1,PEPTIDE1,1:R1-5:R2$$$V2.0), the results for the IC50 in the experiment on HCT-116 [1] and in the experiment on HCT-15 [2] were greater than 50000 nM and greater than 50 µM, respectively. The inhibition at 1 µM in the experiment on HCT-116 [4] was 2%; in the experiment on HCT-15 [5], 18%.

With `CC(C)C[C@@H]1NC(=O)[C@H](C(C)C)NC(=O)[C@H](CC(C)C)NC(=O)[C@H](CC(C)C)N(C)C(=O)[C@H](Cc2ccccc2)NC1=O` (HELM PEPTIDE1{F.[meL].L.V.L}$PEPTIDE1,PEPTIDE1,1:R1-5:R2$$$V2.0), the IC50 stood at 800 nM in the experiment on HCT-116 [1], 4.5 µM in the experiment with HCT-15 [2] and 200 µM in experiment [3]. In addition, the inhibition at 1 µM in the experiment on HCT-116 [4] is 59%; with HCT-15 [5] it was 35%.

On to `CC(C)C[C@@H]1NC(=O)[C@H](CC(C)C)NC(=O)[C@@H](Cc2ccccc2)NC(=O)[C@H](CC(C)C)NC(=O)[C@H](C(C)C)NC1=O` (HELM PEPTIDE1{L.L.V.L.[dF]}$PEPTIDE1,PEPTIDE1,1:R1-5:R2$$$V2.0), for which the values for the IC50 with HCT-116 [1] and in the experiment with HCT-15 [2] were greater than 50000 nM and greater than 50 µM, respectively. Besides, the inhibition at 1 µM is 30% in the experiment with HCT-116 [4] and 26% with HCT-15 [5].

For `CC(C)C[C@@H]1NC(=O)[C@H](Cc2ccccc2)NC(=O)[C@@H](CC(C)C)N(C)C(=O)[C@H](C(C)C)NC(=O)[C@H](CC(C)C)NC1=O` (HELM PEPTIDE1{F.L.L.V.[CC(C)C[C@H](C(=O)[*:2])N(C)[*:1]]}$PEPTIDE1,PEPTIDE1,1:R1-5:R2$$$V2.0), the concentration for half-maximal inhibition (IC50) in the experiment on HCT-116 [1] was greater than 50000 nM; in the experiment with HCT-15 [2] it was greater than 50 µM. Also, the inhibition at 1 µM is 25% in the experiment on HCT-116 [4] and 33% in the experiment with HCT-15 [5].

In the case of `CC(C)C[C@@H]1NC(=O)[C@H](Cc2ccccc2)NC(=O)[C@@H](CC(C)C)NC(=O)[C@H](C(C)C)NC(=O)[C@H](CC(C)C)NC1=O` (HELM PEPTIDE1{F.L.L.V.[dL]}$PEPTIDE1,PEPTIDE1,1:R1-5:R2$$$V2.0), the IC50 is greater than 50000 nM in the experiment on HCT-116 [1] and greater than 50 µM with HCT-15 [2]. The figures for the inhibition at 1 µM in the experiment with HCT-116 [4] and with HCT-15 [5] were 18% and 10%, respectively.

For the molecule `CC(C)C[C@@H]1NC(=O)[C@H](Cc2ccccc2)NC(=O)[C@H](CC(C)C)N(C)C(=O)[C@H](C(C)C)NC(=O)[C@H](CC(C)C)NC1=O` (HELM PEPTIDE1{F.L.L.V.[meL]}$PEPTIDE1,PEPTIDE1,1:R1-5:R2$$$V2.0), the figures for the half-inhibitory concentration (IC50) with HCT-116 [1] and in the experiment on HCT-15 [2] were greater than 50000 nM and greater than 50 µM, respectively. In addition, the values for the inhibition at 1 µM in the experiment on HCT-116 [4] and in the experiment on HCT-15 [5] were 20% and 3%, respectively.

On to `CC(C)C[C@@H]1NC(=O)[C@H](Cc2ccccc2)NC(=O)[C@H](CC(C)C)NC(=O)[C@@H](C(C)C)NC(=O)[C@H](CC(C)C)NC1=O` (HELM PEPTIDE1{F.L.L.[dV].L}$PEPTIDE1,PEPTIDE1,1:R1-5:R2$$$V2.0), for which the IC50 in the experiment on HCT-116 [1] was 1300 nM; in the experiment on HCT-15 [2], 0.8 µM; in experiment [3] it was 20 µM. In addition, the inhibition at 1 µM with HCT-116 [4] and in the experiment with HCT-15 [5] was 48% throughout.

On to `CC(C)C[C@@H]1NC(=O)[C@H](CC(C)C)NC(=O)[C@@H](Cc2ccc(O)cc2)NC(=O)[C@H](CC(C)C)NC(=O)[C@H](C(C)C)NC1=O` (HELM PEPTIDE1{L.L.V.L.[dY]}$PEPTIDE1,PEPTIDE1,1:R1-5:R2$$$V2.0), for which the IC50 with HCT-116 [1] came out at 1500 nM; with HCT-15 [2], 1 µM; in experiment [3], 200 µM. The results for the inhibition at 1 µM in the experiment with HCT-116 [4] and in the experiment on HCT-15 [5] were 45% and 47%, respectively.

For `CC(C)C[C@@H]1NC(=O)[C@H](Cc2ccccc2)NC(=O)[C@H](CC(C)C)NC(=O)[C@@H](C(C)C)N(C)C(=O)[C@H](CC2CCCCC2)NC1=O` (HELM PEPTIDE1{[Cha].[CC(C)[C@H](C(=O)[*:2])N(C)[*:1]].L.F.L}$PEPTIDE1,PEPTIDE1,1:R1-5:R2$$$V2.0), the results for the IC50 (in the experiment with HCT-116 [1]; in the experiment with HCT-15 [2]; in experiment [3]) were 2100 nM, 0.8 µM and 4 µM, respectively. Moreover, the inhibition at 1 µM worked out at 48% in the experiment with HCT-116 [4] and 60% with HCT-15 [5].

On to `CC(C)C[C@@H]1NC(=O)[C@H](C(C)C)NC(=O)[C@H](CC(C)C)N(C)C(=O)[C@@H](CC(C)C)NC(=O)[C@@H](Cc2ccccc2)NC1=O` (HELM PEPTIDE1{[dL].[meL].V.L.[dF]}$PEPTIDE1,PEPTIDE1,1:R1-5:R2$$$V2.0), for which the IC50 in the experiment with HCT-116 [1] came to 700 nM; with HCT-15 [2] it was 2.2 µM; in experiment [3], 136 µM. Further, the inhibition at 1 µM is 64% with HCT-116 [4] and 42% in the experiment with HCT-15 [5].

Turning to `CC(C)C[C@@H]1C(=O)N[C@H](CC(C)C)C(=O)N(C)[C@H](C(C)C)C(=O)N[C@H](CC(C)C)C(=O)N[C@H](Cc2ccccc2)C(=O)N1C` (HELM PEPTIDE1{[dF].[CC(C)C[C@H](C(=O)[*:2])N(C)[*:1]].[dL].[CC(C)[C@H](C(=O)[*:2])N(C)[*:1]].[dL]}$PEPTIDE1,PEPTIDE1,1:R1-5:R2$$$V2.0), the figures for the inhibition at 1 µM in the experiment on HCT-116 [4] and in the experiment with HCT-15 [5] were 43% and 48%, respectively.

Turning to `CC(C)C[C@@H]1NC(=O)[C@H](CC(C)C)NC(=O)[C@@H](Cc2ccccc2)NC(=O)[C@@H](CC(C)C)NC(=O)[C@@H](C(C)C)NC1=O` (HELM PEPTIDE1{L.L.[dV].[dL].[dF]}$PEPTIDE1,PEPTIDE1,1:R1-5:R2$$$V2.0), the inhibition at 1 µM in the experiment with HCT-116 [4] was found to be 44%; in the experiment with HCT-15 [5], 35%.

Take `CC(C)C[C@H]1NC(=O)[C@@H](Cc2ccccc2)NC(=O)[C@@H](CC(C)C)NC(=O)[C@@H](C(C)C)NC(=O)[C@@H](CC(C)C)NC1=O` (HELM PEPTIDE1{[dF].[dL].[dL].[dV].[dL]}$PEPTIDE1,PEPTIDE1,1:R1-5:R2$$$V2.0): the inhibition at 1 µM was 27% in the experiment on HCT-116 [4] and 15% with HCT-15 [5].

As to `CC(C)C[C@@H]1NC(=O)[C@H](C(C)C)N(C)C(=O)[C@H](CC(C)C)NC(=O)[C@H](CC(C)C)N(C)C(=O)[C@H](Cc2ccccc2)NC1=O` (HELM PEPTIDE1{F.[meL].L.[meV].L}$PEPTIDE1,PEPTIDE1,1:R1-5:R2$$$V2.0), the figures for the inhibition at 1 µM in the experiment on HCT-116 [4] and in the experiment on HCT-15 [5] were 18% and 15%, respectively.

Regarding `CC(C)C[C@@H]1NC(=O)[C@H](C(C)C)NC(=O)[C@H](CC(C)C)NC(=O)[C@@H](CC(C)C)NC(=O)[C@H](Cc2ccccc2)NC1=O` (HELM PEPTIDE1{F.[dL].L.V.L}$PEPTIDE1,PEPTIDE1,1:R1-5:R2$$$V2.0), the values for the inhibition at 1 µM in the experiment with HCT-116 [4] and with HCT-15 [5] were 45% and 10%, respectively.

In the case of `CC(C)C[C@@H]1NC(=O)[C@@H](Cc2ccccc2)NC(=O)[C@@H](CC(C)C)NC(=O)[C@@H](C(C)C)NC(=O)[C@H](CCCCN)NC1=O` (HELM PEPTIDE1{K.[dV].[dL].[dF].L}$PEPTIDE1,PEPTIDE1,1:R1-5:R2$$$V2.0), the inhibition at 1 µM in the experiment on HCT-116 [4] was found to be 2%; in the experiment with HCT-15 [5] it was 17%.

On to `CC(C)[C@@H]1NC(=O)[C@H](Cc2ccccc2)NC(=O)[C@H](C(C)C)NC(=O)[C@@H](CO)NC(=O)[C@H](C(C)C)NC1=O` (HELM PEPTIDE1{F.V.V.[dS].V}$PEPTIDE1,PEPTIDE1,1:R1-5:R2$$$V2.0), for which the inhibition at 1 µM in the experiment on HCT-116 [4] came to 18%; in the experiment with HCT-15 [5], 13%.
